According to ChEMBL document CHEMBL1122885, “Imidazo[1,5-a]pyridines: a new class of thromboxane A2 synthetase inhibitors” (J Med Chem, 1985):
pIC50: −log10 of the molar value.

Columns and labels:
Thromboxane-A synthase [1] = target: T1, Thromboxane-A synthase (Homo sapiens, UniProt P24557); test: In vitro inhibition of thromboxane A2 synthetase from human platelets.
T1 sequence (P24557 whole entry): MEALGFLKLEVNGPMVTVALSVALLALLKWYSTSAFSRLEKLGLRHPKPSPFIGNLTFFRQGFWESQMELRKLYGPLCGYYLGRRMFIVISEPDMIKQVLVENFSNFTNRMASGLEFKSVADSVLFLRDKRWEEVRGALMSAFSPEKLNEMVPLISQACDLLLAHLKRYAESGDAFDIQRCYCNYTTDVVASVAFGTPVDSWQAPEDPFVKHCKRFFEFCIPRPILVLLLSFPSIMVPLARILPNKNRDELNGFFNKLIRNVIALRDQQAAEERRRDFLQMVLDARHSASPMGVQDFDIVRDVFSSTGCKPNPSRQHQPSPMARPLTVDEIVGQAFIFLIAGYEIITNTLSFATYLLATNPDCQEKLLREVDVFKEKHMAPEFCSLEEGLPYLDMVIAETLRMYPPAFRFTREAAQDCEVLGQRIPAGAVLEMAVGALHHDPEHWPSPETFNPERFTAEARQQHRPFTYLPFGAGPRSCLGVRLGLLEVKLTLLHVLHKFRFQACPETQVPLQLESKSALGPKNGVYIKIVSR
Method in brief: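 Human platelet microsomal Tx synthetase, mixed with solubilized partially purified sheep seminal vesicle PGH2 synthetase to make endoperoxide in situ from [1-14C]arachidonic acid (2 nmol). Buffer 0.1 M Tris-HCl pH 7.5 with tryptophan 5 mM and hemoglobin 0.2 μM; 30 min, 37 °C. PGE2 reduced; TLC, scintillation counting. IC50 read graphically as 50% fall in TxB2/PGF2(α+β) count ratio; mean of ≥2 experiments.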

[2] = Partition coefficient (logP); format: physicochemical; details: octanol/water
[3] = target: Prostacyclin synthase (Bos taurus); test: In vitro inhibitory activity against prostacyclin synthetase
Thromboxane-A synthase [4] = target: T1, Thromboxane-A synthase; test: In vitro inhibitory activity against thromboxane A2 synthetase with lysed human platelets as the enzyme source.
Method in brief: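 Crude microsomal Tx synthetase from human platelets plus partially purified sheep seminal vesicle PGH2 synthetase forming endoperoxide in situ from [1-14C]arachidonic acid (4 μM); 0.1 M Tris-HCl pH 7.5, 5 mM tryptophan, 0.2 μM hemoglobin; 30 min, 37 °C. PGE2 reduced to PGF2(α+β); products separated by TLC and counted by scintillation. IC50 read graphically at 50% of control TxB2/PGF2(α+β) count ratio; mean of ≥2 experiments.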

[5] = target: Cyclooxygenase (Ovis aries); test: In vitro inhibitory activity against Prostaglandin G/H synthase

| SMILES | pIC50 (Thromboxane-A synthase [1]) | further results |
| --- | --- | --- |
| O=C(O)/C=C/CCCc1cccc2cncn12 | 8.32 |  |
| O=C(O)/C=C/CCCCCc1cccc2cncn12 | 7.40 |  |
| O=C(O)CCCCc1ccc2cncn2c1 | 5.48 |  |
| Cc1ncc2cccc(CCCCCC(=O)O)n12 | 4.60 |  |
| C/C(=C\CCCCCc1cccc2cncn12)C(=O)O | 7.72 |  |
| O=C(O)CCCCc1ccn2cncc2c1 | 5.33 |  |
| CCOC(=O)CCCCCc1cccc2cncn12 | 6.48 |  |
| O=C(O)/C=C/C=C/c1cccc2cncn12 | 7.55 |  |
| O=C(O)CCCCc1cccn2cncc12 | 6.41 |  |
| CN(C)C(=O)CCCCCc1cccc2cncn12 | 6.26 |  |
| c1cc(CCCCc2nnn[nH]2)n2cncc2c1 | 7.96 |  |
| c1cc(CCCCCc2nnn[nH]2)n2cncc2c1 | 7.72 |  |
| N#CCCCCCc1cccc2cncn12 | 6.20 |  |
| O=C(O)CCCCCc1cccc2cncn12 [PIRMAGREL] |  | pIC50 [3]: 4.00; pIC50 (Thromboxane-A synthase [4]): 8.49; logP [2]: 1.1; IC50 [5]: 10000 nM |

Continued, in another order:

| pIC50 (Thromboxane-A synthase [1]) | SMILES | further results |
| --- | --- | --- |
| 7.11 | NC(=O)CCCCCc1cccc2cncn12 |  |
| 6.57 | CNC(=O)CCCCCc1cccc2cncn12 |  |
| 7.39 | O=C(O)CCCCc1cccc2cncn12 | logP [2]: 0.7 |
| 5.48 | CCCCCCCc1cccc2cncn12 |  |
| 7.70 | O=C(CCCCCc1cccc2cncn12)NO |  |
| 8.28 | O=C(O)CCCCCCc1cccc2cncn12 | logP [2]: 1.54 |
| 7.68 | O=C(O)CCCCCCCc1cccc2cncn12 | logP [2]: 2.01 |
| 6.55 | OCCCCCCc1cccc2cncn12 |  |
